Compound activity as filed in PubChem.
MrgX1 ag = activates human MrgX1 receptor signaling | MrgX1-HEK293 cells, Fluo-4 calcium fluorescence, agonist mode; hits give high values | B-score at 10 µM | Q96LB2 | 310,000 tested, 0.44% active;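 active = calcium response B-score plate-corrected fluorescence ratio at least 3 library SD, with starting fluorescence B-score inside 5 SD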
Target sequence (Q96LB2 whole entry, looked up): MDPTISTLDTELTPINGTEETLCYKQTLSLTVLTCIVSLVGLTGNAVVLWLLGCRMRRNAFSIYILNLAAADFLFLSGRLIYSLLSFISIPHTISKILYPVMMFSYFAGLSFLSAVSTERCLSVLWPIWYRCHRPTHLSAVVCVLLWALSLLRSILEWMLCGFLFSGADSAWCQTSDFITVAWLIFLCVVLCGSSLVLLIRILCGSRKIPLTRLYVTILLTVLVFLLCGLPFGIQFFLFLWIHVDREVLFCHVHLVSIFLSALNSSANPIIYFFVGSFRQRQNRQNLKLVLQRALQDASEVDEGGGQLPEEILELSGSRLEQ
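Test system: HEK293 cells stably expressing human MrgX1 receptor; amount: 15,000 cells per well; doses: compound delivered in addition one of three; times: overnight plating before 1 h dye loading; detection: Fluo-4 NW calcium-flux fluorescence, kinetic read; read-out basis: B-scored fluorescence response ratio; controls: positive and negative controls per plate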
RGS4 act = potentiators or activators of RGS4. 310,000 tested, 0.92% active. B-score at 10 µM. HEK293 M3R/inducible RGS4, carbachol calcium flux Fluo4; hits give low values;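 active = B-score of the integrated calcium signal more than 4 SD below the library mean, with starting fluorescence not abnormally high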;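 also: negative B-score means reduced calcium response which marks RGS4 activation or potentiation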
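Assay system: Inducible-RGS4 HEK293 cells carrying M3 receptor | Schedule: Compound preincubation 20 min at room temperature before agonist | Signal: Kinetic calcium fluorescence imaging with Fluo4-AM dye, 2 µM | Read-out basis: B score from integrated fluorescence ratio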
MrgX1 antag = antagonists of human MrgX1 receptor; Q96LB2; MRGX1-HEK293 calcium flux, Fluo-4, BAM8-22 antagonism; hits give low values; B-score at 10 µM; 310,000 tested, 1.3% active;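 active = calcium-response B-score plate-corrected more than 3 library SD below zero, starting fluorescence within 5 deviations, no agonist response on first addition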;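 also: peak minus trough fluorescence over baseline after final BAM8-22 challenge near maximal dose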
MrgX1 allo act = human MrgX1 positive allosteric modulation, primary screen; Q96LB2; MrgX1-HEK293, Fluo-4 calcium flux, FDSS; hits give high values; B-score at 10 µM; 310,000 tested, 0.63% active; AID 588675;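 active = plate-corrected calcium response at least 3 library SD above typical, normal starting fluorescence, not activating the receptor alone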;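 also: compound read alongside a low EC10 to EC30 dose of BAM8-22 agonist; peak minus trough fluorescence over baseline measured at the second addition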
RGS4 block = inhibitors of human RGS4 | HEK293 M3R/RGS4 inducible, Fluo-4 calcium flux; hits give high values; triggered by carbachol at its EC20 | B-score at 10 µM | 310,000 tested, 0.45% active;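 active = B-score, a plate-corrected calcium signal, over three deviations above library mean, with baseline fluorescence within five deviations of library mean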;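 also: RGS4 expression induced by doxycycline in cells with stable M3 receptor; B-score is computed from the integrated fluorescence ratio over baseline after carbachol; higher B-score means a larger calcium signal and so more RGS4 inhibition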
Target sequence (P49798 whole entry, looked up): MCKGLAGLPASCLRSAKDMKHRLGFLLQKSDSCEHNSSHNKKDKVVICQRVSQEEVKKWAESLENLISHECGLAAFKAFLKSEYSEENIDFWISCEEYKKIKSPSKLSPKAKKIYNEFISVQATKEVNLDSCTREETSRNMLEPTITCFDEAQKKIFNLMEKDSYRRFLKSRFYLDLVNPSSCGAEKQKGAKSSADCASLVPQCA
MrgX1 ag reconf = confirmation of human MrgX1 receptor agonists; shares compounds with MrgX1 ag; MrgX1-HEK293, Fluo-4 calcium fluorescence, FDSS; activation, % at 10 µM; 600 tested, 78% active; AID 602412;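 active = calcium signal rise, corrected for plate position, at least 3 library SD high, with starting brightness within 5 such deviations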
HEK293 Ca flux = activity in parental HEK293 cells lacking MrgX1; 4,000 tested, 2% active; shares compounds with MrgX1 antag; fluorescence ratio F(max-min)/F0 at 10 µM; Fluo-4 calcium fluorescence, FDSS; AID 624111;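 active = duplicate-averaged calcium fluorescence ratio at least three times the standard deviation of buffer wells, a nonspecific response in parental cells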
HEK293 Ca counter = activity in parental HEK293 cells without MrgX1; shares compounds with MrgX1 antag; parental HEK293 calcium flux, Fluo-4 fluorescence ratio; hits give high values; fluorescence ratio F(max-min)/F0 at 10 µM; 4,000 tested, 0.4% active;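 active = calcium fluorescence ratio, averaged over duplicates, at least 3 SD of the buffer-well ratio, meaning a nonspecific response in receptor-free cells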;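 also: untransfected parental HEK293 lacking MrgX1 used as counterscreen for MrgX1 allosteric activators; fluorescence change taken during the second addition on a kinetic imager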
HEK293 Ca cntr2 = activity in parental HEK293 cells lacking MrgX1 receptor. fluorescence ratio F(max-min)/F0 at 10 µM. Fluo-4 calcium fluorescence (FDSS); hits give high values. shares compounds with MrgX1 antag. 4,000 tested, 8.7% active;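 active = calcium fluorescence ratio at least three times the spread of buffer wells, meaning a non-specific response in parental cells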
An asterisk follows results filed as active. Sampled rows, rich in hits. Any-hit rate of the full collection: about 3.5%.

Screening CCOc1ccccc1N(CC(=O)N1CCOCC1)S(=O)(=O)c1ccccc1 returned MrgX1 ag 138*, RGS4 act inactive, MrgX1 antag inactive, MrgX1 allo act inactive, RGS4 block inactive, MrgX1 ag reconf 541%*, HEK293 Ca flux inactive, HEK293 Ca counter inactive and HEK293 Ca cntr2 103*.
For COc1ccc(S(=O)(=O)Nc2c(O)ccc3ccccc23)cc1OC the results were MrgX1 ag 27*, RGS4 act inactive, MrgX1 antag inactive, MrgX1 allo act inactive, RGS4 block inactive, MrgX1 ag reconf inactive, HEK293 Ca flux inactive, HEK293 Ca counter inactive and HEK293 Ca cntr2 inactive.
`COc1ccc(C(=O)c2no[n+]([O-])c2C(=O)c2ccc(OC)cc2)cc1` gave MrgX1 ag 67*, RGS4 act inactive, MrgX1 antag inactive, MrgX1 allo act inactive, RGS4 block inactive, MrgX1 ag reconf 186%*, HEK293 Ca flux inactive, HEK293 Ca counter inactive and HEK293 Ca cntr2 57*.
O=C(NC(=S)NNC(=O)[C@H]1C[C@@H]1c1ccccc1)c1cccc(F)c1 was read as MrgX1 ag 159*, RGS4 act inactive, MrgX1 antag inactive, MrgX1 allo act inactive, RGS4 block inactive, MrgX1 ag reconf 600%*, HEK293 Ca flux inactive, HEK293 Ca counter inactive and HEK293 Ca cntr2 105*.
`Cc1nnc(SCc2ccc(Cl)cc2)n1CC1CCCO1` (stereo not drawn) gave MrgX1 ag inactive, RGS4 act inactive, MrgX1 antag inactive, MrgX1 allo act inactive and RGS4 block inactive.
`CCOc1ccc(C(=O)OC(C)CN2CCN(C)CC2)cc1` (stereo not drawn) gave MrgX1 ag inactive, RGS4 act inactive, MrgX1 antag inactive, MrgX1 allo act inactive and RGS4 block inactive.
For NNc1ncnc2c1cnn2-c1ccccc1 the results were MrgX1 ag inactive, RGS4 act inactive, MrgX1 antag inactive, MrgX1 allo act inactive and RGS4 block inactive.
O=c1c2ccccc2sc2ccc(NCCCN3CCOCC3)cc12 was read as MrgX1 ag 34*, RGS4 act inactive, MrgX1 antag inactive, MrgX1 allo act inactive, RGS4 block inactive, MrgX1 ag reconf 324%*, HEK293 Ca flux inactive, HEK293 Ca counter inactive and HEK293 Ca cntr2 107*.
COc1cc(OC)cc(C(=O)NC(=S)NNC(=O)Cc2cccs2)c1 was read as MrgX1 ag 72*, RGS4 act inactive, MrgX1 antag inactive, MrgX1 allo act inactive, RGS4 block inactive, MrgX1 ag reconf 535%*, HEK293 Ca flux inactive, HEK293 Ca counter inactive and HEK293 Ca cntr2 102*.
Screening Cc1onc(-c2ccccc2)c1C(=O)NNC(=S)NC(=O)/C=C/c1ccccc1 returned MrgX1 ag 95*, RGS4 act inactive, MrgX1 antag inactive, MrgX1 allo act inactive, RGS4 block inactive, MrgX1 ag reconf 455%*, HEK293 Ca flux inactive, HEK293 Ca counter inactive and HEK293 Ca cntr2 72*.
For CCCCc1cc(=O)oc2cc(C)cc(OC(C)C(=O)NC(Cc3c[nH]c4ccc(O)cc34)C(=O)O)c12 (stereo not drawn) the results were MrgX1 ag inactive, RGS4 act inactive, MrgX1 antag inactive, MrgX1 allo act inactive and RGS4 block inactive.
Screening CS(=O)(=O)N1CCc2cc(NC(=O)c3ccc(Cl)cc3Cl)ccc21 returned MrgX1 ag inactive, RGS4 act inactive, MrgX1 antag inactive, MrgX1 allo act inactive and RGS4 block inactive.
For COc1cccc(OC)c1OCCCOc1c(OC)cccc1OC the results were MrgX1 ag inactive, RGS4 act inactive, MrgX1 antag inactive, MrgX1 allo act inactive and RGS4 block inactive.
